Measurements as given in ChEMBL document CHEMBL1146277, “The discovery of 6-[2-(5-chloro-2-{[(2,4-difluorophenyl)methyl]oxy}phenyl)-1-cyclopenten-1-yl]-2-pyridinecarboxylic acid, GW848687X, a potent and selective prostaglandin EP1 receptor antagonist for the treatment of inflammatory pain” (Bioorg Med Chem Lett, 2007).
Activity calls are given as the source filed them. The calls are words filed in the database; no cut-off is given here.

Experiments:
[1] = molecular target: T1, Prostaglandin E2 receptor EP3 subtype (Homo sapiens, UniProt P43115); assay: Inhibition of human EP3 receptor
T1 sequence (P43115 whole entry): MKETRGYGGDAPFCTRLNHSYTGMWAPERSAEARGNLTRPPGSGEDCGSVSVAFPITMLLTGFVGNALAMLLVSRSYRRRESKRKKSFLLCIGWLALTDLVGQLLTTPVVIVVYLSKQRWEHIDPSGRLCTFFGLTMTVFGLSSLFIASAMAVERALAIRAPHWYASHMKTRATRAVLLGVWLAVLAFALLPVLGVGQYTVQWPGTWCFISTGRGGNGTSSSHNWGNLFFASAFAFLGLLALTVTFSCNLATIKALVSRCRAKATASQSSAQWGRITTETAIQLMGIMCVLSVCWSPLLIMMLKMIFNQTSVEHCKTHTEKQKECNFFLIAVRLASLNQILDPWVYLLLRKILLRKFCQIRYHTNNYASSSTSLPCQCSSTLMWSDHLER

[2] = molecular target: T2, Prostaglandin E2 receptor EP1 subtype (Homo sapiens, UniProt P34995); assay: Inhibition of human EP1 receptor
T2 sequence (P34995 whole entry): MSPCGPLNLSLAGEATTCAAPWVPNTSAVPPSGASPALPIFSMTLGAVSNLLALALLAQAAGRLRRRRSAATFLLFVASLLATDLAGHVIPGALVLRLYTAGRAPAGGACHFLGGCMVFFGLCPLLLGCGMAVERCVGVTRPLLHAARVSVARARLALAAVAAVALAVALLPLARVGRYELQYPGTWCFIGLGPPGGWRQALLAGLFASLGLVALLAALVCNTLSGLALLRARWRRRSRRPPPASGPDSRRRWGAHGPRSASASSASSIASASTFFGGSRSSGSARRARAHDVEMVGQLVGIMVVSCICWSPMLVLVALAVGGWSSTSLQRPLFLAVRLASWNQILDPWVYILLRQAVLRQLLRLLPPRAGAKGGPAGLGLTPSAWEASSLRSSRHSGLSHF

[3] = Half life in rat at 1 mg/kg, iv; assay type: ADME, organism-based; design: dose 1 mg/kg, route intravenous; details: in vivo
[4] = Blood clearance in rat at 1 mg/kg, iv; assay type: ADME, organism-based; design: dose 1 mg/kg, route intravenous; details: whole blood
[5] = Volume of distribution in rat at 1 mg/kg, iv; assay type: ADME, organism-based; design: dose 1 mg/kg, route intravenous; details: in vivo, read-out: Vdss
[6] = Intrinsic clearance in rat liver microsomes; assay type: ADME, Microsome
In short: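 Rate of metabolism measured as intrinsic clearance (ml/min/g) in a rat microsomal assay.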

[7] = test system: Rattus norvegicus; assay: Reversal of hypersensitivity in FCA rat model of acute inflammatory pain at 5 mg/kg, po; assay type: functional
In short: (§1)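 Freund's complete adjuvant injected into one hind paw; 24 h later, with hypersensitivity established, rats received a single oral dose of test compound in 1% methylcellulose. Hypersensitivity was read by weight bearing as percent inhibition (reversal) for each dose. Tested either as a single 5 mg/kg po dose or as a 3-point dose response, with ED₅₀ calculated as the dose giving 50% reversal.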

[8] = molecular target: Cytochrome P450 2C9 (Homo sapiens, UniProt P11712); assay: Inhibition of human CYP2C9; assay type: ADME
In short: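 Inhibition measured in a human recombinant CYP2C9 isozyme assay; IC₅₀ reported in µM.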

[9] = Lipophilicity, log D of the compound; assay type: physicochemical; details: octanol/water
[10] = test system: Rattus norvegicus; assay: Reversal of hypersensitivity in po dosed FCA rat model of acute inflammatory pain; assay type: functional; in short: as §1
[11] = Half life in rat; assay type: ADME, organism-based; details: in vivo
[12] = Blood clearance in rat; assay type: ADME, organism-based; details: whole blood
[13] = Half life in dog; assay type: ADME, organism-based, Canis lupus familiaris; details: in vivo
[14] = test system: Rattus norvegicus; assay: Reversal of antihyperalgesic effect in chronic rat model of joint pain at 30 mg/kg bid for 5 days
[15] = molecular target: T2, Prostaglandin E2 receptor EP1 subtype; assay: Antagonist activity at human EP1 receptor; assay type: functional; details: read-out: pA2 (converted)
[16] = Oral bioavailability in rat; assay type: ADME, organism-based; details: in vivo
[17] = Oral bioavailability in dog; assay type: ADME, organism-based, Canis lupus familiaris; details: in vivo

Sequence of Cytochrome P450 2C9 (P11712 whole entry): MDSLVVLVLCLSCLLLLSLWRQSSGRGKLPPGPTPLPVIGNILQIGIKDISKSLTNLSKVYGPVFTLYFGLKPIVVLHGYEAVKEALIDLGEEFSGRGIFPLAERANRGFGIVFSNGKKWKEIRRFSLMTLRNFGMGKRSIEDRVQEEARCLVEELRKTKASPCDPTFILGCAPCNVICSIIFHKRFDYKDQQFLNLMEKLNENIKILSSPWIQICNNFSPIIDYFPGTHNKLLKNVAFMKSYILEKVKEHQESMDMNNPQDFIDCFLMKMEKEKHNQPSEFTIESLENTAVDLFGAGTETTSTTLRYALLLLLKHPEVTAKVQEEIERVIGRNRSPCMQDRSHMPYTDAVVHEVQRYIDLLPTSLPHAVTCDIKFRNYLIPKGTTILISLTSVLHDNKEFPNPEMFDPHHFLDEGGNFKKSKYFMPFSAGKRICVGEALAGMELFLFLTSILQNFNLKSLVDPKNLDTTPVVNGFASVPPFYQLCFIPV

| SMILES | IC50 [1] [nM] | IC50 [2] [nM] | further results |
| --- | --- | --- | --- |
| O=C(O)c1cccc(C2=C(c3cc(Cl)ccc3OCc3ccccc3)CCC2)c1 | > 3160 | 5.01 |  |
| CSc1ccc(OCc2ccccc2)c(C2=C(c3cccc(C(=O)O)c3)CCC2)c1 | > 3160 | 63.1 |  |
| O=C(O)c1cccc(C2=C(c3cc(Br)ccc3OCc3ccc(F)cc3)CCC2)c1 | > 3160 | 20 | half-life [3]: 0.2 h; clearance [4]: 46 mL/min/kg; Vd [5]: 0.7 L/kg |
| CS(=O)(=O)c1ccc(OCc2ccc(F)cc2F)c(C2=C(c3cccc(C(=O)O)c3)CCC2)c1 | > 3160 | 15.8 |  |
| N#Cc1ccc(OCc2ccc(F)cc2)c(C2=C(c3cccc(C(=O)O)c3)CCC2)c1 | > 3160 | 398 |  |
| O=C(O)c1cncc(C2=C(c3cc(Cl)ccc3OCc3ccc(F)cc3F)CCC2)n1 |  | 2 | CLint scaled [6]: 2.6 mL/min/g; Activity [7]: 52%; IC50 [8]: 12000 nM; logD [9]: 1.6 |
| CS(=O)(=O)c1ccc(OCc2ccc(F)cc2)c(C2=C(c3cccc(C(=O)O)c3)CCC2)c1 | > 3160 | 79.4 |  |
| N#Cc1ccc(OCc2ccccc2)c(C2=C(c3cccc(C(=O)O)c3)CCC2)c1 | > 3160 | 100 |  |
| O=C(O)c1cccc(C2=C(c3ccccc3OCc3ccc(Cl)c(Cl)c3)CCC2)c1 | > 3160 | 398 |  |
| CSc1ccc(OCc2ccc(F)cc2)c(C2=C(c3cccc(C(=O)O)c3)CCC2)c1 | > 3160 | 31.6 |  |
| O=C(O)c1cc(C2=C(c3cc(C(F)(F)F)ccc3OCc3ccccc3)CCC2)ccn1 |  | 39.8 |  |
| O=C(O)c1ccnc(C2=C(c3cc(Br)ccc3OCc3ccc(F)cc3)CCC2)c1 |  | 3.16 | CLint scaled [6]: 20 mL/min/g; IC50 [8]: 5000 nM; logD [9]: 2.7 |
| O=C(O)c1cc(C2=C(c3cc(Cl)ccc3OCc3ccccc3)CCC2)cnn1 |  | 39.8 |  |
| O=C(O)c1cccc(C2=C(c3cc(Br)ccc3OCc3ccc(F)cc3F)CCC2)c1 | > 3160 | 5.01 | half-life [3]: 0.2 h; clearance [4]: 35 mL/min/kg; Vd [5]: 0.6 L/kg |
| O=C(O)c1cccc(C2=C(c3cc(Br)ccc3OCc3ccc(Cl)cc3)CCC2)c1 | > 3160 | 12.6 | clearance [4]: 33 mL/min/kg; Vd [5]: 0.4 L/kg |
| N#Cc1ccc(OCc2ccc(F)cc2F)c(C2=C(c3cccc(C(=O)O)c3)CCC2)c1 | > 3160 | 39.8 |  |
| COc1ccc(COc2ccccc2C2=C(c3cccc(C(=O)O)c3)CCC2)cc1 | > 3160 | 100 |  |

| SMILES | IC50 [1] [nM] | IC50 [2] [nM] | further results |
| --- | --- | --- | --- |
| O=C(O)c1cccc(C2=C(c3cc(Br)ccc3OCc3ccccc3)CCC2)c1 | > 3160 | 12.6 | half-life [3]: 0.3 h; clearance [4]: 52 mL/min/kg; Vd [5]: 1 L/kg |
| CSc1ccc(OCc2ccc(F)cc2F)c(C2=C(c3cccc(C(=O)O)c3)CCC2)c1 | > 3160 | 15.8 |  |
| O=C(O)c1cccc(C2=C(c3cc(Br)ccc3OCc3ccc(Cl)cc3F)CCC2)c1 | > 3160 | 2.51 |  |
| O=C(O)c1cnnc(C2=C(c3cc(Cl)ccc3OCc3ccc(F)cc3F)CCC2)c1 |  | 6.31 | CLint scaled [6]: 14 mL/min/g; IC50 [8]: 5400 nM; logD [9]: 1.2 |
| O=C(O)c1ccnc(C2=C(c3cc(Cl)ccc3OCc3ccccc3)CCC2)n1 |  | 158 | logD [9]: 0.8 |
| O=C(O)c1cccc(C2=C(c3ccccc3OCc3ccc(F)cc3F)CCC2)c1 | > 3160 | 25.1 |  |
| O=C(O)c1cncc(C2=C(c3cc(C(F)(F)F)ccc3OCc3ccccc3)CCC2)c1 |  | 10 | ED50 [10]: 1.3 mg/kg; half-life [11]: 4.1 h; CLint scaled [6]: 2.2 mL/min/g; clearance [12]: 22 mL/min/kg; IC50 [8]: 14000 nM; logD [9]: 2.7 |
| N#Cc1ccc(OCc2ccc(Cl)cc2)c(C2=C(c3cccc(C(=O)O)c3)CCC2)c1 | > 3160 | 200 |  |
| Cc1ncc(C2=C(c3cc(Cl)ccc3OCc3ccc(F)cc3)CCC2)cc1C(=O)O |  | 1.58 | CLint scaled [6]: 3.8 mL/min/g; Activity [7]: <30%; IC50 [8]: 9000 nM; logD [9]: 2.7 |
| O=C(O)c1cc(C2=C(c3cc(Cl)ccc3OCc3ccccc3)CCC2)ncn1 |  | 200 | logD [9]: 1.2 |
| O=C(O)c1cccc(C2=C(c3cc(Br)ccc3OCc3ccc(Cl)c(Cl)c3)CCC2)c1 | > 3160 | 100 |  |
| COc1ccc(COc2ccc(Br)cc2C2=C(c3cccc(C(=O)O)c3)CCC2)cc1 | > 3160 | 39.8 |  |
| O=C(O)c1cccc(C2=C(c3cc(Cl)ccc3OCc3ccc(F)cc3F)CCC2)n1 |  | 2.51 | ED50 [10]: 1.3 mg/kg; half-life [13]: 2 h; Activity [14]: Active; half-life [11]: 2.2 h; CLint scaled [6]: 2.9 mL/min/g; Kb [15]: 0.794 nM; bioavailability [16]: 54%; clearance [12]: 7 mL/min/kg; IC50 [8]: 14000 nM; bioavailability [17]: 53%; logD [9]: 2.6 |
| O=C(O)c1cccc(C2=C(c3ccccc3OCc3ccccc3)CCC2)c1 | > 3160 | 6.31 |  |
| CS(=O)(=O)c1ccc(OCc2ccccc2)c(C2=C(c3cccc(C(=O)O)c3)CCC2)c1 | > 3160 | 79.4 |  |
| O=C(O)c1cccc(C2=C(c3ccccc3OCc3ccc(Cl)cc3F)CCC2)c1 | > 3160 | 50.1 |  |
